TRPC4 agonist: TRPC4 (mouse) channel activation | B-score at 10 µM | HEK293 TRPC4beta/mu-opioid, Fluo4 calcium fluorescence; hits give high values | AID 2237 | Q9QUQ5 | 310,000 compounds, 0.49% hits;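 active means B-score above 5 SD of library B-scores, and initial fluorescence ratio not above library mean plus 5 SD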;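 further: positive B-score marks a calcium rise read as TRPC4 activation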
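System: HEK293 cells stably co-expressing mouse TRPC4beta and mu-opioid receptor; Schedule: Fluo4 dye loading 45 min at room temperature, 110 s recording; Detection: Fluo4 fluorescence, kinetic; Evaluation: B-scored integrated calcium fluorescence ratio; Controls: buffer (low) and maximal DAMGO (high).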
TRPC4 block: inhibitors of mouse TRPC4 channel. HEK293 TRPC4beta/mu-opioid, DAMGO-evoked Fluo4 calcium flux; hits give low values. B-score at 10 µM. 300,000 compounds, 0.39% hits. AID 2247;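 active means B-score over 3 SD under the library average, no early fluorescence shift, positive overall ratio signal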
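Material: HEK293 cells with stable TRPC4beta plus mu-opioid receptor expression; probe or stimulus: DAMGO in two steps, submaximal then maximal; technique: Fluo4 calcium fluorescence by kinetic imaging, 5 s 1 Hz baseline; measure: integrated fluorescence ratio relative to baseline, converted to per-well B score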
TRPC6 act: activators of mouse TRPC6 channel; AID 2550; HEK293-TRPC6 membrane potential dye fluorescence; hits give high values; 310,000 compounds, 0.13% hits; Q61143; B-score at 10 µM;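 active means B-score of the integrated fluorescence ratio above library mean plus 3 SD, and starting fluorescence ratio within library mean plus 5 SD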;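 further: higher score means more depolarization so channel activation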
Target sequence (Q61143 whole entry, looked up): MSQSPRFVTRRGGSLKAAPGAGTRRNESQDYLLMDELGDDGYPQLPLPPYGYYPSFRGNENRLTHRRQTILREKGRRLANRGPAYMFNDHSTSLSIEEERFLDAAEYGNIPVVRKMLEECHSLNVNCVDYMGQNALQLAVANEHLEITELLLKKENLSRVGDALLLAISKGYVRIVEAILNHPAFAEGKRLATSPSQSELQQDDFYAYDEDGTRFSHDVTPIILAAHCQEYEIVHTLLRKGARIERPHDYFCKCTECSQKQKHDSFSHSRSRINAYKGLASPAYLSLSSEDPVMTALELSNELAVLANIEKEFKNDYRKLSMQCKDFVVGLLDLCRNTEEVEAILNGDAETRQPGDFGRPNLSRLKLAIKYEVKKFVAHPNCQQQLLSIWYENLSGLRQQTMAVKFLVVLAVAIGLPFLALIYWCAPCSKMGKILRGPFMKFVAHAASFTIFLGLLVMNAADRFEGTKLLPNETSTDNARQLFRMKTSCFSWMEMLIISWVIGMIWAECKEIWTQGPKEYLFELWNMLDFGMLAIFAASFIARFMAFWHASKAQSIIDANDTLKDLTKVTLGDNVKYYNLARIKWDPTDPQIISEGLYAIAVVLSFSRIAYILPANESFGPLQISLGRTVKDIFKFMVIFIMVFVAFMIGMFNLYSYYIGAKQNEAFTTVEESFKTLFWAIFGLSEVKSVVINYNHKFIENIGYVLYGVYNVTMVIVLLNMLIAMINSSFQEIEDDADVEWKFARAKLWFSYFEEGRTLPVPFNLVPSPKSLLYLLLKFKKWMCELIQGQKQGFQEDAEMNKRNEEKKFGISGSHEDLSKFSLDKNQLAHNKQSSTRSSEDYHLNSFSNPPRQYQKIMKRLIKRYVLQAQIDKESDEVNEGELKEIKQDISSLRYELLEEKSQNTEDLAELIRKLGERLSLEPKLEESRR
TRPC6 inh: mouse TRPC6 channel inhibition. B-score at 10 µM. 310,000 compounds, 1.1% hits. Q61143. HEK293-TRPC6, membrane potential dye, ACh-evoked depolarization; hits give low values;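 active means B-score under library mean minus 3 SD, initial fluorescence not abnormally high, positive integrated signal ratio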;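 further: B-score derived from integrated fluorescence ratio over the kinetic read; more negative B-score means stronger inhibition of depolarization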
TRPC4 PAM: allosterically enhances the mouse TRPC4 cation channel. Q9QUQ5. HEK293 TRPC4beta/mu-opioid, DAMGO EC20, Fluo-4 Ca2+ flux; hits give high values. B-score at 10 µM. 310,000 compounds, 0.42% hits. AID 2227;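 active means B-score of calcium response area above 5 SD of library B-scores, with initial fluorescence ratio within 5 SD of library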
TRPC4 spec 2: mouse TRPC4 off-target activity of TRPC6 inhibitors, second screen; HEK293 TRPC4/MOR, membrane potential dye fluorescence; channel activated by saturating DAMGO dose; shares compounds with TRPC6 inh; 920 compounds, 42% hits; AID 2776; inhibition, % at 10 µM;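 active means compounds whose fluorescence signal differed from control wells by over 3 SD, either direction, in both duplicate plates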
TRPC4 spec: selectivity of TRPC6 inhibitors: effect on mouse TRPC4 | 920 compounds, 61% hits | activity change, negative = inhibition, % at 10 µM | shares compounds with TRPC6 inh | HEK293 TRPC4/mu-opioid, membrane potential fluorescence;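 active means rise or fall in signal beyond 3 SD of buffer-only wells in both replicate plates, either sign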;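 further: integrated kinetic ratio of fluorescence range over baseline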
HEK293 MPD ctr 2-1: second counter-screen for TRPC6 inhibitors: parental HEK293 cells; shares compounds with TRPC6 inh; parental HEK293 membrane potential dye fluorescence; maximal acetylcholine challenge after compound addition; signal change vs control, % at 10 µM; 920 compounds, 31% hits; AID 2779;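 active means membrane potential signal moving either way by over 3 SD of the maximum-effect control, in both duplicate plates, meaning non-specific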
HEK293 MPD ctr-1: parental HEK293 nonspecific activity of TRPC6 inhibitors; parental HEK293 membrane potential dye fluorescence; shares compounds with TRPC6 inh; membrane potential signal change, % at 10 µM; 920 compounds, 60% hits; AID 2780;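 active means membrane potential signal shifting up or down by more than 3 SD of buffer-only wells, on both duplicate plates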
HEK293 MPD ctr-2: parental HEK293 nonspecific activity of TRPC6 modulators | shares compounds with TRPC6 inh | membrane potential dye fluorescence | membrane potential signal change, % at 10 µM | 2,400 compounds, 51% hits;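 active means membrane potential signal moves up or down beyond 5 SD from buffer-only wells, on both duplicate plates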
HEK293 MPD ctr 2-2: parental HEK293 nonspecific activity of TRPC6 modulators, second screen; membrane potential dye fluorescence; after compound, maximal acetylcholine stimulation; 2,400 compounds, 14% hits; inhibition, % at 10 µM; AID 488926; shares compounds with TRPC6 inh;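 active means membrane potential signal drops by more than 5 SD from the mean control signal, in both duplicate plates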
TRPC4/MOR mod: tests whether TRPC6 modulators also affect mouse TRPC4; 2,400 compounds, 69% hits; percent change from control (negative = decrease, positive = increase), % at 10 µM; shares compounds with TRPC6 inh; HEK293 TRPC4/mu-opioid, membrane potential fluorescence;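 active means membrane potential signal moved up or down beyond 5 SD of buffer control wells, in both duplicate plates, actives on both sides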
TRPC4/MOR inh 2: mouse TRPC4 off-target activity of TRPC6 modulators, second screen; shares compounds with TRPC6 inh; HEK293 TRPC4/mu-opioid, membrane potential dye fluorescence; stimulated with maximal-effect DAMGO; inhibition, % at 10 µM; 2,400 compounds, 55% hits; AID 488928;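 active means drop in membrane potential signal beyond 5 SD of the control wells in both duplicate plates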;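 further: TRPC4 counter screen for TRPC6 hits run under conditions tuned for TRPC6 not TRPC4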
TRPC6 inh conf: mouse TRPC6 inhibitor confirmation. inhibition, % at 10 µM. shares compounds with TRPC6 inh. 3,300 compounds, 43% hits. HEK293-TRPC6, membrane potential dye, ACh-evoked depolarization;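 active means fluorescence ratio falls more than 5 SD below the full-stimulation control mean, in both duplicate runs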;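 further: integrated fluorescence ratio of peak minus minimum over baseline after agonist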
TRPC6 act conf: mouse TRPC6 activator confirmation. shares compounds with TRPC6 inh. HEK293-TRPC6 membrane potential dye fluorescence, FDSS. AID 488961. 2,800 compounds, 11% hits. activation, % at 10 µM;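 active means ratio signal rise beyond 5 SD above unstimulated control wells' mean, seen in both duplicate runs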
Large screens that a line does not name were inactive (follow-up assays come after a bar, where shown). Rows were chosen to be rich in hits. Some 2.3% of all compounds tested hit in one or more screens of this group.

CN(CCNC(=O)C1CCN(c2ncnc3c2nc2n3CCCCC2)CC1)Cc1ccccc1	none
O=c1c([N+](=O)[O-])cccn1Cc1cccc(Br)c1	none
c1ccc(-c2nnsc2Sc2ccccn2)cc1	none
CCOC(=O)Nc1ccc2c(c1)OCO2	TRPC6 inh -5.6 | HEK293 MPD ctr-2 inactive | HEK293 MPD ctr 2-2 inactive | TRPC4/MOR mod inactive | TRPC4/MOR inh 2 inactive | TRPC6 inh conf inactive | TRPC6 act conf inactive
Cc1ccc(-c2nc(NCc3cccnc3)c3ccccc3n2)cc1	none
COc1ccc(-n2c(-c3ccc(Br)cc3)c[n+]3c2CCC3)cc1	TRPC6 inh -7.2 | TRPC4 spec 2 76% | TRPC4 spec inactive | HEK293 MPD ctr 2-1 -75% | HEK293 MPD ctr-1 -192% | TRPC6 inh conf 61% | TRPC6 act conf inactive
COCCn1nnnc1C(c1cccs1)N1CCN(c2nc3ccccc3s2)CC1 (centres undefined)	none
OCC1(Cc2ccccc2Cl)CCN(C/C=C/c2ccccc2)CC1	TRPC6 inh -5.3 | HEK293 MPD ctr-2 131.5% | HEK293 MPD ctr 2-2 inactive | TRPC4/MOR mod 25.0% | TRPC4/MOR inh 2 59.5% | TRPC6 inh conf inactive
O=C(CNC(=O)c1ccccc1)NCCc1ccc(O)c(O)c1	none
CNCCCOc1ccc(Cl)cc1C(C)(C)C	TRPC6 inh -6.01, TRPC4 PAM 50 | HEK293 MPD ctr-2 inactive | HEK293 MPD ctr 2-2 inactive | TRPC4/MOR mod inactive | TRPC4/MOR inh 2 inactive | TRPC6 inh conf inactive | TRPC6 act conf inactive
CCCn1nnnc1NC(=O)COc1ccc(CC)cc1	none
Cn1c(CNc2nc3ccccc3n2CCN2CCCCC2)nc2ccccc21	TRPC6 inh -6.55 | HEK293 MPD ctr-2 inactive | HEK293 MPD ctr 2-2 inactive | TRPC4/MOR mod inactive | TRPC4/MOR inh 2 72.5% | TRPC6 inh conf 44.0% | TRPC6 act conf inactive
Cc1cc(N2CCN(S(=O)(=O)c3ccc(Cl)cc3)CC2)c2ccccc2n1	TRPC6 inh -5.1 | HEK293 MPD ctr-2 -75% | HEK293 MPD ctr 2-2 inactive | TRPC4/MOR mod -22% | TRPC4/MOR inh 2 72% | TRPC6 inh conf inactive | TRPC6 act conf inactive
Cc1cc(NCCO)c2cc(O)ccc2n1	TRPC6 inh -7.8 | HEK293 MPD ctr-2 -252% | HEK293 MPD ctr 2-2 inactive | TRPC4/MOR mod -47% | TRPC4/MOR inh 2 38% | TRPC6 inh conf 54% | TRPC6 act conf inactive
COC(=O)C1=C(N)OC2=C(C(=O)CC(C)(C)C2)C1c1cc2c(cc1Cl)OCO2 (centres undefined)	TRPC6 inh -9.3 | TRPC4 spec 2 34% | TRPC4 spec inactive | HEK293 MPD ctr 2-1 inactive | HEK293 MPD ctr-1 inactive | TRPC6 inh conf inactive | TRPC6 act conf inactive
CC12CCC(=O)N1C(C(=O)N1CCN(S(=O)(=O)c3ccc(Br)cc3Cl)CC1)CS2 (centres undefined)	none
CCc1c(C)c(C#N)c2nc3ccccc3n2c1NC	none
O=C(CN1CCCC1)Nc1cccc(Cl)c1Cl	none
Cn1ccnc1C1CCCCN1Cc1nc(Cc2ccccc2F)no1 (centres undefined)	TRPC6 inh -5.5 | HEK293 MPD ctr-2 inactive | HEK293 MPD ctr 2-2 inactive | TRPC4/MOR mod inactive | TRPC4/MOR inh 2 inactive | TRPC6 inh conf 67% | TRPC6 act conf inactive
Cc1ccc(O)c(NC(=O)c2cc3nc4c(c(C(F)(F)F)n3n2)CCc2ccccc2-4)c1	none
COc1cc(C#N)ccc1OCC(=O)Nc1cccc(S(=O)(=O)N2CCCC2)c1	none
COC(=O)c1ccccc1NC(=O)CN1C(=O)c2ccccc2C1=O	none
CC(C)NC(=O)CCc1nc2cccnc2n1-c1ccccc1	TRPC6 inh -5.9 | HEK293 MPD ctr-2 inactive | HEK293 MPD ctr 2-2 inactive | TRPC4/MOR mod inactive | TRPC4/MOR inh 2 inactive | TRPC6 inh conf inactive | TRPC6 act conf inactive
COc1ccc(/C=C(/C(=O)c2ccc(Cl)cc2Cl)n2cncn2)cc1	none
CCOC(=O)C1CCCN(C(=O)c2cnn3c(C(F)F)cc(-c4ccc(C)cc4)nc23)C1 (centres undefined)	TRPC6 inh -6.2 | HEK293 MPD ctr-2 156% | HEK293 MPD ctr 2-2 inactive | TRPC4/MOR mod 37% | TRPC4/MOR inh 2 inactive | TRPC6 inh conf inactive
CN(C)CCN(C(=O)C1=COCCO1)c1nc2ccc(F)cc2s1	TRPC6 inh -7 | HEK293 MPD ctr-2 -139% | HEK293 MPD ctr 2-2 inactive | TRPC4/MOR mod -30% | TRPC4/MOR inh 2 40% | TRPC6 inh conf inactive | TRPC6 act conf inactive
C=CCOc1c(Br)cc(/C=N/n2c(CC)n[nH]c2=S)cc1Br	none
Cc1ccc(S(=O)(=O)N2CCN(C(=O)c3cccs3)CC2)cc1C	TRPC6 act 18 | HEK293 MPD ctr-2 inactive | HEK293 MPD ctr 2-2 inactive | TRPC4/MOR mod 16% | TRPC4/MOR inh 2 inactive | TRPC6 act conf 148%

High-throughput results deposited in PubChem by Johns Hopkins Ion Channel Center.
